Measured values published in ChEMBL document CHEMBL3112563, “The benzimidazole based drugs show good activity against T. gondii but poor activity against its proposed enoyl reductase enzyme target” (Bioorg Med Chem Lett, 2014).
pIC50: −log10 of the molar value. ≈ marks a conversion by molar mass, not a printed value. Calls of active or inactive are those of the source. The rule behind the calls is not given here.

Tests used:
HFF = assay: Cytotoxicity against HFF assessed as cell viability at 10 uM after 72 hrs by WST-1 assay; format: cell-based; conditions: human
Outline: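 Host HFF incubated with compound at 10 µM for 72 h. Viability read by WST-1 staining. DMSO at several concentrations in the culture medium gave a standard toxicity curve.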

PC-3 = assay: Cytotoxicity against human PC3 cells at 10 uM after 96 hrs by luciferase reporter gene assay; format: cell-based; conditions: pc-3, 96 h
Outline: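 Confluent luciferase-expressing PC3-Luc cells in phenol red-free DMEM (10% FCS, 1% L-glutamine, 1% penicillin-streptomycin) given compound at 10 nM–10 µM. D-luciferin potassium salt added at 150 µg/ml at 48 and 96 h, then bioluminescence imaged for 1 min. Cytotoxicity taken as loss of signal. Controls: 1% Triton X (positive) and vehicle.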

Toxoplasma gondii [1] = assay: Antiparasitic activity against tachyzoite stage of Toxoplasma gondii PRU infected in HFF assessed as inhibition of parasite growth at 10 uM after 72 hrs by yellow fluorescence reporter gene assay; format: functional
[2] = molecular target: T1, Enoyl-acyl carrier reductase (Toxoplasma gondii, UniProt Q6UCJ9); assay: Inhibition of Toxoplasma gondii enoyl-ACP reductase-NADH complex
T1 sequence (Q6UCJ9 whole entry): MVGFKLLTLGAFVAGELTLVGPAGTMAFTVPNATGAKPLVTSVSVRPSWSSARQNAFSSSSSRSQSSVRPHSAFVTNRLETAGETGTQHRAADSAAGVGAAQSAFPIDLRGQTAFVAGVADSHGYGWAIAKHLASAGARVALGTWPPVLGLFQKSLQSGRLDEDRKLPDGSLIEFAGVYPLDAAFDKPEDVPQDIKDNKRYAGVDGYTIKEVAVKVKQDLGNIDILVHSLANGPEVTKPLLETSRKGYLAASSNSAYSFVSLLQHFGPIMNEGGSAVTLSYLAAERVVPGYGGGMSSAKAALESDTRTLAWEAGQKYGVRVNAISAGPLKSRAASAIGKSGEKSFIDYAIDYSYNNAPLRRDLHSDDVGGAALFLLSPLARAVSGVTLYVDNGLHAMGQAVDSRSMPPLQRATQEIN

Toxoplasma gondii [3] = assay: Antiparasitic activity against tachyzoite stage of Toxoplasma gondii RH infected in HFF assessed as inhibition of parasite growth after 72 hrs by yellow fluorescence reporter gene assay; format: functional
Outline: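 HFF infected with 3200 RH-YFP tachyzoites (type 1, stably transfected with yellow fluorescence gene) and treated with compound at the indicated concentrations. Relative YFP fluorescence read after 72 h at excitation/emission 510/540 nm. Controls: pyrimethamine/sulfadiazine (positive), 0.1% DMSO (negative).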

For `Cc1cc2ncn(Cc3ccc(Cl)c(Cl)c3)c2cc1C`, the Activity (HFF) was “Non-toxic”, the Activity (PC-3) was “Non-toxic” and the inhibition (Toxoplasma gondii [1]) was “Active”. It also gave a pIC50 [2] of less than 6.00 and an MIC50 (Toxoplasma gondii [3]) of 2.5 µM (≈ 0.763 µg/mL).
For `Cc1cc2ncn(Cc3ccc(Cl)cc3)c2cc1C`, the Activity (HFF) was “Non-toxic”, the Activity (PC-3) was “Non-toxic” and the pIC50 [2] was less than 6.00. For the same compound, the MIC50 (Toxoplasma gondii [3]) was 4 µM (≈ 1.08 µg/mL).
With `Cc1ccc(Cn2cnc3cc(C)c(C)cc32)cc1` the Activity (HFF) was “Non-toxic”, the Activity (PC-3) was “Non-toxic” and the inhibition (Toxoplasma gondii [1]) was “Active”. The pIC50 [2] was less than 6.00 and the MIC50 (Toxoplasma gondii [3]) was greater than 10 µM.
